Compound activity: PubChem, Johns Hopkins Ion Channel Center
KCNK3 inh = human KCNK3 channel inhibition, primary screen; CHO-KCNK3 thallium flux, FluxOR fluorescence; stronger effect = lower value; B-score at 10 µM; actives 0.84% (n = 340,000); AID 602410;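 active = B-score under library mean minus 4 SD, starting fluorescence ratio at most library mean plus 5 SD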;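 also: more negative B-score means stronger inhibition of thallium flux through KCNK3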
Kir21 inh = Kir2.1 (mouse) channel inhibition; HEK293-Kir2.1, FluxOR thallium flux fluorescence; stronger effect = lower value; B-score at 10 µM; actives 0.85% (n = 310,000);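 active = fluorescence ratio B-score at or below minus 3 SD of library scores, with starting-brightness B-score within 2 SD, cut at about -4.2 in these data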;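 also: channel flux triggered by added potassium and thallium sulfate stimulus; B-score of peak minus minimum fluorescence over baseline after thallium stimulus; more negative B-score means stronger Kir2.1 block with less thallium influx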
hERG protect = compounds protecting human hERG from proarrhythmic drug block. Q12809. CHO-hERG, FluxOR thallium flux, dofetilide IC70 present. activation (rescue from dofetilide block), less the hit threshold, % at 10 µM. actives 0.51% (n = 310,000). AID 1511;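 active = activation above the mean of controls blocked by dofetilide plus 5 SD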;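 also: thallium influx through hERG after potassium depolarization seen as dye fluorescence rise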
Target sequence (Q12809 whole entry, looked up): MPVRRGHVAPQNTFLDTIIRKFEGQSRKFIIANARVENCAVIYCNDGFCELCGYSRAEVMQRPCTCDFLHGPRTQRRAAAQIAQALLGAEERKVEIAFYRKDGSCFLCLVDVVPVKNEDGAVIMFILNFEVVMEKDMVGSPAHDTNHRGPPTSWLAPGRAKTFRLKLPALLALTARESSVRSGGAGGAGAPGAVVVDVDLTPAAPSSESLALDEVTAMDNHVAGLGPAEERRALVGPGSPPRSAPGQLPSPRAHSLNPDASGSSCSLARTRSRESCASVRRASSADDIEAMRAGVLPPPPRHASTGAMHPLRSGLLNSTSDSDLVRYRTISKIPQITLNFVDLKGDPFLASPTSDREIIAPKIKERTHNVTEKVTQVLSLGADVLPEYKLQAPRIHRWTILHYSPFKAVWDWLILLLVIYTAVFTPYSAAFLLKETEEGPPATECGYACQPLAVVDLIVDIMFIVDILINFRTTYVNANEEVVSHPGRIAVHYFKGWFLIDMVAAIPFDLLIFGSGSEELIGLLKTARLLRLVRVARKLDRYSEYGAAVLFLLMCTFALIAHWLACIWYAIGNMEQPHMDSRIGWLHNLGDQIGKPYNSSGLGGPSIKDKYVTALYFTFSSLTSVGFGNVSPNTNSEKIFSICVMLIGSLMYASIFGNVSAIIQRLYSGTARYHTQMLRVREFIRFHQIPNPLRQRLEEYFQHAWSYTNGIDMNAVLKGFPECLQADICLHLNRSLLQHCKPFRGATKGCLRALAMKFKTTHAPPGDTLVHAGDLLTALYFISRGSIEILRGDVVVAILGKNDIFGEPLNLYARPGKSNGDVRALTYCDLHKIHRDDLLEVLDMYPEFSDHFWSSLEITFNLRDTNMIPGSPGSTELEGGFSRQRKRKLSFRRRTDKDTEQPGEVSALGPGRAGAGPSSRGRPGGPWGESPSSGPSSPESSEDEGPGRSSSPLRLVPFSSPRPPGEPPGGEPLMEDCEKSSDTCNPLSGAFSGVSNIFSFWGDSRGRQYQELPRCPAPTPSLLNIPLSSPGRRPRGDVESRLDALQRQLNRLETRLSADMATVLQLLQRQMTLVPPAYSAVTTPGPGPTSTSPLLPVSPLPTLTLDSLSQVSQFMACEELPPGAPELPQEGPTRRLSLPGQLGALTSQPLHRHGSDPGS
KCNQ1 pot = potentiators or activators of human KCNQ1 potassium channel; P51787; CHO-K1 KCNQ1, thallium flux FluxOR fluorescence; stronger effect = higher value; B-score at 10 µM; actives 0.35% (n = 310,000);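 active = fluorescence ratio B-score, a plate-corrected score, at least three library SD, with initial intensity B-score within 5 SD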
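System: CHO-K1 cells stably expressing KCNQ1 / Medium: assay buffer for compound exposure, DMSO matched across wells / Reagent: thallium- and potassium-containing depolarizing buffer / Compound: one concentration, matched DMSO / Incubation: 20 min compound pretreatment at room temperature / Measured by: kinetic FluxOR fluorescence, 10 s baseline plus 110 s post-stimulus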
KCNK9 inh = inhibitors of human KCNK9 two-pore domain potassium channel; Q9NPC2; HEK293 KCNK9, FluxOR thallium flux fluorescence; stronger effect = lower value; B-score at 10 µM; actives 1.2% (n = 310,000); AID 488922;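 active = ratio B-score over 3 SD below the library mean, with starting fluorescence within 5 SD of its mean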;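 also: negative B-score means less thallium flux so channel inhibition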
KCNQ1 block = human KCNQ1 channel inhibition | P51787 | CHO-K1 KCNQ1, FluxOR thallium flux fluorescence; stronger effect = higher value | B-score at 10 µM | actives 1.3% (n = 310,000) | AID 2642;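 active = compounds whose thallium flux B-score, printed positive for inhibition, exceeds three library SD while starting fluorescence stays within three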;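 also: channel opened by potassium depolarization with thallium stimulus after 20 min compound exposure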
KCNK3 inh conf = human KCNK3 channel inhibition, confirmation assay; shares compounds with KCNK3 inh; CHO-KCNK3 thallium flux, FluxOR fluorescence; 0% buffer, 100% carvedilol maximal block; ratio percent of control, % at 10 µM; actives 99% (n = 2,400);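 active = ratio percent of control, averaged over triplicates, above buffer control mean plus 5 SD, cut at about 64% in these data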;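 also: ratio is the fluorescence rise from min to max over baseline after thallium stimulus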
KCNK3 noninduced = activity in cells without induced KCNK3 expression | shares compounds with KCNK3 inh | non-induced KCNK3 parental cells, FluxOR thallium flux; stronger effect = lower value | thallium flux ratio (lower = more inhibition) at 10 µM | actives 40% (n = 2,400);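 active = thallium flux ratio, averaged over three wells, more than 5 SD below the buffer control mean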;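 also: host cells are CHO cells without KCNK3 induction; ratio is peak minus trough fluorescence over baseline then normalized to buffer controls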
The depositor's hits bear a star. Rows were chosen to be rich in hits. Some 3.8% of all compounds tested hit in one or more screens of this group.

What do the screens show for `COc1ccccc1NC(=O)CN1CCC(n2nnc3cc(F)ccc32)CC1`?
KCNK3 inh: inactive; Kir21 inh: -0.41; hERG protect: -10.5; KCNQ1 pot: inactive; KCNK9 inh: inactive; KCNQ1 block: inactive

What do the screens show for `COc1cc(C(=S)N2CCOCC2)ccc1OC(=O)c1ccccc1C`?
KCNK3 inh: -8.78*; Kir21 inh: 1.16; hERG protect: -6.0; KCNQ1 pot: inactive; KCNK9 inh: inactive; KCNQ1 block: inactive; KCNK3 inh conf: 90.0*; KCNK3 noninduced: inactive

How did Cc1cccc(N=c2oc3cc(O)ccc3cc2C(N)=O)c1 do in these assays?
KCNK3 inh: -8.75*; Kir21 inh: -1.08; hERG protect: -14.1; KCNQ1 pot: inactive; KCNK9 inh: inactive; KCNQ1 block: inactive; KCNK3 inh conf: 112.7*; KCNK3 noninduced: inactive

Results for COC(=O)Cc1c[nH]c2cccc(OCC(O)CN(Cc3ccccc3)C(C)C)c12 (configuration not stated) ?
KCNK3 inh: -8.85*; Kir21 inh: -1.19; hERG protect: -16.2; KCNQ1 pot: inactive; KCNK9 inh: -7.95*; KCNQ1 block: inactive; KCNK3 inh conf: 99.7*; KCNK3 noninduced: inactive

Results for CCCN1Cc2cccc(C(=O)NCCc3cccc(C)c3)c2C1=O ?
KCNK3 inh: -9.73*; Kir21 inh: 0.02; hERG protect: -9.9; KCNQ1 pot: inactive; KCNK9 inh: inactive; KCNQ1 block: inactive; KCNK3 inh conf: 110.0*; KCNK3 noninduced: 0.151*

How did Cc1csc(=O)n1CCC(=O)OCC(=O)c1c(N)n(CC(C)C)c(=O)n(C)c1=O do in these assays?
KCNK3 inh: inactive; Kir21 inh: 2.01; hERG protect: -20.8; KCNQ1 pot: inactive; KCNK9 inh: inactive; KCNQ1 block: inactive

How did COc1ccc(Cl)cc1NC(=O)CN(C)CC(=O)Nc1ccccc1-c1ccccc1 do in these assays?
KCNK3 inh: -9.71*; Kir21 inh: 1.55; hERG protect: -0.2; KCNQ1 pot: inactive; KCNK9 inh: inactive; KCNQ1 block: inactive; KCNK3 inh conf: 99.0*; KCNK3 noninduced: inactive

How did COCCN(C(=O)COC(=O)c1c(NC(C)=O)sc(C)c1C)c1c(N)n(Cc2ccccc2)c(=O)[nH]c1=O do in these assays?
KCNK3 inh: -9.39*; Kir21 inh: 2.05; hERG protect: -14.4; KCNQ1 pot: inactive; KCNK9 inh: inactive; KCNQ1 block: inactive; KCNK3 inh conf: 97.0*; KCNK3 noninduced: inactive

Results for COc1ccc(C(CCNCc2ccc(N(C)C)cc2)c2ccccc2)cc1 (configuration not stated) ?
KCNK3 inh: inactive; Kir21 inh: -2.34; hERG protect: -21.9; KCNQ1 pot: inactive; KCNK9 inh: inactive; KCNQ1 block: inactive

Results for Cc1cc(C)n(-c2ccc(C(=O)Nc3ccc(S(=O)(=O)NCc4ccco4)cc3)cc2)n1 ?
KCNK3 inh: inactive; Kir21 inh: -0.1; hERG protect: -2.2; KCNQ1 pot: inactive; KCNK9 inh: inactive; KCNQ1 block: inactive

What do the screens show for `O=C(c1ccccc1)N1CCN(S(=O)(=O)N2CCCCCC2)CC1`?
KCNK3 inh: inactive; Kir21 inh: 0.22; hERG protect: -4.5; KCNQ1 pot: inactive; KCNK9 inh: inactive; KCNQ1 block: inactive

Results for COc1ccc(C)cc1NC(=O)c1nn(C)c(C(=O)Nc2cc(C)ccc2OC)c1[N+](=O)[O-] ?
KCNK3 inh: -9.01*; Kir21 inh: 0.01; hERG protect: -6.8; KCNQ1 pot: inactive; KCNK9 inh: inactive; KCNQ1 block: inactive; KCNK3 inh conf: 81.3*; KCNK3 noninduced: inactive

How did CCOc1c2ccc(C(=O)NCc3ccc(OC)cc3)cc2nn1CCOC do in these assays?
KCNK3 inh: inactive; Kir21 inh: -0.93; hERG protect: -4.2; KCNQ1 pot: inactive; KCNK9 inh: inactive; KCNQ1 block: inactive

How did O=C(NC1CCN(C(=O)N2c3ccccc3Sc3ccccc32)CC1)c1ccccc1F do in these assays?
KCNK3 inh: -10.5*; Kir21 inh: -0.11; hERG protect: -8.1; KCNQ1 pot: inactive; KCNK9 inh: inactive; KCNQ1 block: inactive; KCNK3 inh conf: 89.3*; KCNK3 noninduced: inactive

How did Cc1ccc(NC(=O)c2ccc(F)cc2)cc1S(=O)(=O)N1CCCCCC1 do in these assays?
KCNK3 inh: -10.8*; Kir21 inh: -0.98; hERG protect: -11.7; KCNQ1 pot: inactive; KCNK9 inh: inactive; KCNQ1 block: inactive; KCNK3 inh conf: 101.0*; KCNK3 noninduced: inactive

What do the screens show for `C=CCOc1ccc(C(=O)c2ccccc2)c(OCC(=O)NC2(C#N)CCCC2)c1`?
KCNK3 inh: -8.7*; Kir21 inh: 1.61; hERG protect: -12.2; KCNQ1 pot: inactive; KCNK9 inh: inactive; KCNQ1 block: inactive; KCNK3 inh conf: 89.7*; KCNK3 noninduced: inactive

How did Cc1nc(NCCc2ccc(F)cc2)c2nnn(Cc3ccccc3)c2n1 do in these assays?
KCNK3 inh: inactive; Kir21 inh: 0.3; hERG protect: -1.6; KCNQ1 pot: inactive; KCNK9 inh: inactive; KCNQ1 block: inactive

What do the screens show for `c1ccc(OCCOc2ncnc3sccc23)cc1`?
KCNK3 inh: inactive; Kir21 inh: 1.61; hERG protect: -2.5; KCNQ1 pot: inactive; KCNK9 inh: inactive; KCNQ1 block: inactive

How did CN(C(=O)c1ccc(COc2ccccc2Cl)o1)c1ccccc1 do in these assays?
KCNK3 inh: -9.94*; Kir21 inh: -3.16; hERG protect: -2.5; KCNQ1 pot: inactive; KCNK9 inh: inactive; KCNQ1 block: inactive; KCNK3 inh conf: 82.0*; KCNK3 noninduced: inactive

What do the screens show for `O=C(NN=C1c2ccccc2-c2ccccc21)c1ccccc1Br`?
KCNK3 inh: inactive; Kir21 inh: 1.74; hERG protect: -11.6; KCNQ1 pot: inactive; KCNK9 inh: inactive; KCNQ1 block: inactive

How did Oc1ccc(Cl)cc1-c1cc(-c2cccc(Br)c2)n[nH]1 do in these assays?
KCNK3 inh: inactive; Kir21 inh: -0.02; hERG protect: -3.7; KCNQ1 pot: inactive; KCNK9 inh: inactive; KCNQ1 block: inactive

What do the screens show for `CCCCSc1nnc2c(n1)OC(C(=O)c1ccccc1)Nc1ccccc1-2` (configuration not stated)?
Kir21 inh: -0.47; hERG protect: -16.3; KCNQ1 pot: inactive; KCNK9 inh: inactive; KCNQ1 block: inactive

Results for O=C(CN1CCN(c2ncc(C(F)(F)F)cc2Cl)CC1)N1CCN(c2ncc(C(F)(F)F)cc2Cl)CC1 ?
KCNK3 inh: inactive; Kir21 inh: 1.36; hERG protect: -10.0; KCNQ1 pot: inactive; KCNK9 inh: inactive; KCNQ1 block: inactive

Results for O=C(NNc1nc2ccccc2s1)c1ccccc1F ?
KCNK3 inh: inactive; Kir21 inh: 0.5; hERG protect: -3.1; KCNQ1 pot: inactive; KCNK9 inh: inactive; KCNQ1 block: inactive
